Source: PubChem BioAssay (Sanford-Burnham Center for Chemical Genomics)
hIAP act = human IAP activators, primary screen, biochemical, luminescence, uHTS; Intestinal-type alkaline phosphatase (Homo sapiens), P09923; purified human IAP, CDP-Star luminescence, 30 min; hits give high values; 1 = vehicle-only enzyme, 0 = enzyme-free background; activation factor at 10 µM; actives 0.16% (n = 330,000);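 active means activation factor of the enzyme at least 2-fold when tested at 20 µM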
Target sequence (P09923 whole entry, looked up): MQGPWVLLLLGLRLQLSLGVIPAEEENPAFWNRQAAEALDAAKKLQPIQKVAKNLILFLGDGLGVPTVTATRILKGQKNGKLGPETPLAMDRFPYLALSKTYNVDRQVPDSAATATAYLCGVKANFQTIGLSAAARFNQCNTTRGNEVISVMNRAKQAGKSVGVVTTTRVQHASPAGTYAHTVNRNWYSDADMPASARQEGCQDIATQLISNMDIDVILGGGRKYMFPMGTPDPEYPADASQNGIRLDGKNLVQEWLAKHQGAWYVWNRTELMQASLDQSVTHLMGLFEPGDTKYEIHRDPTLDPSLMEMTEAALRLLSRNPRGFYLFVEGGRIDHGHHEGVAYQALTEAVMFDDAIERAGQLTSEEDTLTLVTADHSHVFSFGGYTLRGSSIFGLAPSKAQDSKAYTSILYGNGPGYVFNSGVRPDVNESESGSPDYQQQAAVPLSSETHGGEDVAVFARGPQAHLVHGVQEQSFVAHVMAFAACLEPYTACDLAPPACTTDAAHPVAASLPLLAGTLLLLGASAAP
mIAP inh = inhibitors of mouse IAP, primary screen, biochemical, luminescence, uHTS; intestinal alkaline phosphatase [Mus musculus]; purified mouse IAP, CDP-Star luminescence, 30 min; inhibition, % at 10 µM; actives 0.2% (n = 330,000);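 active means inhibition of at least 40% at 10 µM in the primary screen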;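 further: plate controls were DMSO with enzyme for no effect and no enzyme wells for full effect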
bIAP act = bovine intestinal alkaline phosphatase activators, primary screen, biochemical, bovine IAP, CDP-star luminescence. purified bovine IAP, 30 min; hits give high values; fold of DMSO-control signal, blank-subtracted. activation factor at 20 µM. actives 0.17% (n = 200,000). AID 1016, 2008;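 active means activation factor of 2 or more at 20 µM, a signal rise over negative controls twice the positive control's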
hIAP inh = human IAP inhibitors, primary screen, biochemical, luminescence, uHTS; AID 2544, 2010; actives 0.12% (n = 330,000); inhibition, % at 10 µM; Intestinal-type alkaline phosphatase (Homo sapiens), P09923; purified IAP, CDP-Star luminescence, 30 min;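 active means inhibition reaching a set limit with compound at 10 µM in the primary screen, cut at about 35% in these data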;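 further: plate controls were DMSO wells with enzyme for no effect and no-enzyme buffer wells for full effect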
bIAP inhibitor = bovine intestinal alkaline phosphatase inhibitors, primary screen, selectivity assay for TNAP inhibitor project, biochemical, bovine IAP, CDP-star luminescence; alkaline phosphatase, intestinal [Bos taurus]; purified bovine IAP, 30 min; inhibition, % at 20 µM; 190,000 tested, under 10 active; AID 1019, 2008;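 active means over 50% inhibition of intestinal alkaline phosphatase at 20 µM in the single-dose screen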
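Incubation: 30 min reaction at room temperature / Material: purified bovine intestinal alkaline phosphatase (IAP) enzyme / Input: enzyme at 1/65,000,000 dilution / Dosing: 20 µM single dose / Signal: CDP-star luminescence signal / Reagent: CDP-star chemiluminescent phosphatase substrate, 30 µM final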
mIAP activ = activators of mouse IAP, primary screen, biochemical, luminescence, uHTS; muIAP, CDP-Star luminescence, 30 min; hits give high values; 1 = vehicle-only enzyme signal, 0 = enzyme-free wells; activation factor at 10 µM; actives 0.24% (n = 330,000); AID 2805, 2010;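 active means activation factor of at least 2 at 20 µM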
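System: Mouse IAP enzyme | Also added: CDP-Star substrate | Dosing: Compounds dispensed in DMSO | Schedule: 30 min enzyme-substrate-compound incubation at room temperature | Technique: Chemiluminescence readout | Control set: DMSO-only wells and no-enzyme negative control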
hIAP act confirm = human IAP activators, confirmation, biochemical, luminescence, single concentration, uHTS hits. shares compounds with hIAP act. purified IAP, CDP-Star luminescence, 30 min; hits give low values. activation (%Activity, negative = activation), % at 8.3 µM. actives 10% (n = 880);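 active means at least twofold enzyme activation in any of six single-dose repeats, which the averaged readout prints as negative percent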
An asterisk follows results filed as active; i = inactive; nt = no result shown. Only some compounds are listed: those with a hit (about 0.79% of all), similar ones and a draw of the others.

SMILES	hIAP act	mIAP inh	bIAP act	hIAP inh	bIAP inhibitor	mIAP activ	hIAP act confirm
Cc1nnc(NC(=O)CSc2n[nH]c(-c3ccccc3C)n2)s1	0.59	5	nt	41*	nt	0.95	-21
COc1cccc(/C=N/NC(=O)CNC(=O)c2ccncc2)c1O	2.2*	5	nt	-116	nt	0.95	-42
O=C(Nc1ccc(Cl)c(Cl)c1)O/N=C/c1ccncc1	1	-142	1.2	-4	-17	2.4*	nt
OCc1nc2ccccc2n1CCCCOc1ccccc1	0.94	-8	nt	6	nt	1.1	nt
CN1CCN(c2ccc(NC(=O)c3ccc(C#N)cc3F)cc2Cl)CC1	1.1	0	1	-5	-1	1	nt
COc1cc(OC)cc(C(=O)NC2CCN(Cc3nnnn3Cc3ccc(F)cc3)CC2)c1	1.1	0	1	-10	5	1	nt
Cc1ccc(NC(=S)NNC(=O)c2ccccc2O)c(C)c1	2.3*	15	1.5	-125	-52	0.85	-35
CCCCCCC(NC(=O)Cc1ccc2ccccc2c1)C(=O)O (configuration not stated)	nt	-8	nt	nt	nt	1.2	nt
O=C(NNC(=O)c1c(O)c2ccccc2[nH]c1=O)c1ccccc1Br	1.6	15	nt	-64	nt	0.85	nt
N#C/C(=C\c1ccc(O)c(O)c1)C(=O)Nc1ccccc1	0.48	25	nt	52*	nt	0.75	3
S=C(Nc1ccc(Cl)cc1)NC1CCCCC1	0.91	-81	nt	9	nt	1.8	nt
CCc1cc2ccc(C)cc2nc1SCC(=O)N1CCN(C(=O)c2ccco2)CC1	2.1*	9	0.9	-105	6	0.91	-37
COc1cc(/C=C2\CCC/C(=C\c3ccc(O)c(OC)c3)C2=O)ccc1O	0.66	30	nt	34	nt	0.69	nt
Cc1cccc(OCC(=O)NNC(=O)c2ccc3nc[nH]c3c2)c1	2.4*	0	nt	-136	nt	1	-117*
COc1ccccc1C(=O)Nc1ccnn1C1CCN(Cc2cnc(N(C)C)s2)CC1	1.1	8	nt	-10	nt	0.92	nt
COc1ccc(CC(=O)NNC(=O)c2cc(C)oc2C)cc1OC	1.1	3	nt	-13	nt	0.97	nt
CC(C)CNC(=S)Nc1ccc(Oc2ccccc2)cc1	0.93	-116	0.9	7	5	2.2*	nt
COc1ccc(CNC(=O)c2cc(-c3cc(C)ccc3O)n[nH]2)cc1	2.4*	-70	nt	-138	nt	1.7	-34
O=C(CN1C(=O)NC2(CCOc3ccccc32)C1=O)NCCc1ccc(F)cc1 (configuration not stated)	1	1	nt	-4	nt	0.99	nt
C=CCOc1ccc(/C=N/NC(=O)CN2CCOCC2)cc1OCC	1.1	7	1.1	-5	-7	0.93	nt
O=C(CCCCC(=O)NNC(=O)COc1ccccc1)NNC(=O)COc1ccccc1	2.5*	16	nt	-151	nt	0.84	-88*
COc1ccc(N2C(=NC(=O)C3CC3)SC3CS(=O)(=O)CC32)cc1Cl (configuration not stated)	1	-1	nt	-4	nt	1	nt
CCc1nn(CC(=O)NC(C)CCc2ccccc2)c(=O)c2cc3cc(F)ccc3n12 (configuration not stated)	2.2*	-12	nt	-120	nt	1.1	-59
O=C(CNS(=O)(=O)c1ccccc1)NNC(=O)C(Cl)Cl	2.2*	25	1.3	-123	-34	0.75	-6
Cn1c2ccccc2c(=O)c2c(=O)n(C3CCCCC3)c(-c3ccco3)nc21	1	3	1	-1	5	0.97	nt
SMILES	hIAP act	mIAP inh	bIAP act	hIAP inh	bIAP inhibitor	mIAP activ	hIAP act confirm
CCCOc1cc(N(CC)CC)ccc1/C=C(/C#N)c1nc2ccc(C)cc2[nH]1	0.63	32	0.5	37*	48	0.68	4
Nc1ccc(-c2nc3ncccc3o2)cc1	1.2	-5	nt	-16	nt	1.1	nt
COC(=O)c1nnn(-c2nonc2N)c1CSc1nc2ccccc2s1	0.9	5	1	10	1	0.95	nt
COc1ccccc1CNS(=O)(=O)c1ccc(-n2cccn2)cc1	0.77	-1	nt	23	nt	1	nt
O=C(COC(=O)CCc1c[nH]c2ccccc12)Nc1ccccc1C(F)(F)F	0.84	-10	nt	16	nt	1.1	nt
CCOC(=O)c1sc(NC(=O)CSc2n[nH]c(-c3ccc(Cl)cc3Cl)n2)c(C#N)c1C	0.31	32	0.9	69*	13	0.68	-1
O=C(NCc1ccc2c(c1)OCO2)c1cc(-c2cc(Cl)ccc2O)n[nH]1	2.1*	-28	nt	-108	nt	1.3	18
COc1cccc(N2CC(O)=C(c3nc4ccccc4c(=O)[nH]3)C2=N)c1	2.1*	9	1	-112	1	0.91	-55
Cc1cc(C)n2nc(CC(=O)NNC(=O)COc3cccc(C)c3C)nc2n1	2.1*	10	nt	-106	nt	0.91	-26
C#CCOCCOCCOCCNc1nc(N2CCN(C(=O)CCCCCCCCCCNC(=O)[C@H](CCCCN)n3cc(CCCC(=O)O)nn3)CC2)nc(N2CCN(C(=O)CCCCCCCCCCNC(=O)[C@@H]([C@H](C)O)n3cc(C)nn3)CC2)n1	1	-19	nt	-5	nt	1.2	nt
NC(=S)NN=Cc1ccc(-c2ccc(S(=O)(=O)Nc3ncccn3)cc2)o1	1.2	42*	nt	-16	nt	0.58	nt
CC1=NN(c2ccccc2)C(=O)/C1=C\C=C1\N(C)c2ccccc2C1(C)C	0.6	40*	1	40*	0	0.6	-24
COc1ccc(CCN2C(=O)CC(N3CCN(C/C=C/c4ccccc4)CC3)C2=O)cc1OC (configuration not stated)	0.99	14	nt	0	nt	0.85	nt
Cc1cccc(NC(=O)C2CC(=O)n3cnnc3S2)c1 (configuration not stated)	2.1*	9	1	-114	-1	0.91	-12
Cc1ccc(NC(=O)COC(=O)c2ccc(-n3nc(C)cc3C)cc2)c(F)c1	0.89	-2	nt	11	nt	1	nt
Cc1ccc(O)c(/C=N/NC(=O)c2[nH]ncc2Br)c1	2.2*	21	1	-123	5	0.79	23
COc1ccc2c(C(=O)c3ccc(Cl)cc3)n(CCCC(N)=O)[n+]([O-])c2c1	1.1	-3	nt	-8	nt	1	nt
